From ChEMBL document CHEMBL1142299, “Coumarin as attractive casein kinase 2 (CK2) inhibitor scaffold: an integrate approach to elucidate the putative binding motif and explain structure-activity relationships” (J Med Chem, 2008) come the findings set out here.

pIC50, pKi: −log10 of the molar value.

The experiment can be described thus: Inhibition of CK2 in rat liver. A digest of the protocol:
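Native CK2 purified from rat liver. Started with kinase, stopped at 10 min with orthophosphoric acid. Read by phosphocellulose filter binding and counting. Three independent experiments, values averaged.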

Turning to `Cc1cc(=O)oc2cc(O)ccc12` [HYMECROMONE], the pIC50 was < 4.00.
Compound `O=c1oc2c(O)c(O)cc3c(=O)oc4c(O)c(O)cc1c4c23` [ELLAGIC ACID] had a pIC50 of 7.40.
`Cc1c(Br)c(=O)oc2c(Br)c(O)c(O)cc12` showed a pIC50 of 5.70. This pIC50 is 1.70 log units lower than that of the compound before.
`Cc1c(Br)c(=O)oc2c(Br)c(O)ccc12` had a pIC50 of 7.00 and a negative-log Ki (pKi) of 7.22.
`Cc1cc(=O)oc2c(C=O)c(O)ccc12`: the pIC50 was < 4.40.
As to `O=C(O)/C=C/c1cc(Br)c(Br)c(Br)c1Br`, the pIC50 was 6.96.
For the compound `COc1cc(O)cc2oc(=O)c(C)cc12`, the pIC50 was < 4.40.
Take `Cc1cc(=O)oc2cc(O)cc(O)c12` [5,7-DIHYDROXY-4-METHYLCOUMARIN]: the pIC50 is 4.46.
Turning to `Cc1c(Br)c(=O)oc2c(C=O)c(O)ccc12`, the pIC50 is 5.48.
Consider `COc1c(O)c(-c2ccnnc2)cc2ccc(=O)oc12`, for which the pIC50 was < 4.00.
Still for that read-out and setting: with `O=c1ccc2c(O)cc(O)cc2o1` the figure was 4.46.
The same measure, in the same setting: with `Cc1c(Br)c(=O)oc2c(O)c(O)ccc12` the figure was 4.98; with `Cc1cc(=O)oc2cc3c([N+](=O)[O-])c(O)ccc3cc12`, 6.52; with `O=c1c2c(O)cccc2oc2c([N+](=O)[O-])ccc(O)c12`, 6.40.
In the case of `Cc1c(Br)c(=O)oc2c(Br)c(N)ccc12`, the pIC50 was < 4.40.
For `CCOC(=O)c1cc2c(Br)cccc2oc1=O`, the negative-log IC50 (pIC50) is 3.93.
Still for that read-out and setting: under `Cc1cc(=O)oc2c(C)c(O)c([N+](=O)[O-])cc12` stands 4.52.
Still for that read-out and setting: under `O=c1ccc2ccc(O)cc2o1` [UMBELLIFERONE] stands < 4.00; under `O=c1cc(CCl)c2ccc(O)cc2o1`, < 4.40.

In general, pIC50 refers to −log10 of the IC50, conventionally taken in molar units. Higher therefore signals a small IC50. The term pKi denotes the Ki on a negative log10 scale, so that one unit is a factor of ten. Low readings indicate a high Ki, high ones a low Ki.
